The text below walks through data of ChEMBL document CHEMBL2157889, “Design, synthesis and biological evaluation of heterocyclic azoles derivatives containing pyrazine moiety as potential telomerase inhibitors” (Bioorg Med Chem, 2012).

As usually defined, the IC50 is the concentration that inhibits the measured activity by half. A high value points to lower potency.

Assay [1] has as its system HepG2. Put plainly: Induction of apoptosis in human HepG2 cells assessed as necrotic cells at 0.25 uM after 24 hrs by annexin VeFITC/PI-based flow cytometry (reference value: 0.7 %). The assay is classed as functional. In general terms: In flow cytometry, cells or beads pass a laser one at a time.
Assay [2] concerns HepG2. Put plainly: Induction of apoptosis in human HepG2 cells assessed as viable cells at 2 uM after 24 hrs by annexin VeFITC/PI-based flow cytometry (reference value: 89.18 %). The class given is functional. Conditions: HepG2, 24 h, read-out: Activity.
The test system of assay [3] is HepG2. Put plainly: Induction of apoptosis in human HepG2 cells assessed as viable cells at 0.5 uM after 24 hrs by annexin VeFITC/PI-based flow cytometry (reference value: 89.18 %). The assay is classed as functional. Conditions: HepG2, 24 h, read-out: Activity.
The subject of assay [4] is HepG2. The assay can be described thus: Induction of apoptosis in human HepG2 cells assessed as viable cells at 0.25 uM after 24 hrs by annexin VeFITC/PI-based flow cytometry (reference value: 89.18 %). The class given is functional. Conditions: HepG2, 24 h, read-out: Activity.
Another assay concerns BGC-823. Put plainly: Antiproliferative activity against human BGC823 cells after 48 hrs by MTT method. The assay is classed as functional, cell-based. Conditions: BGC-823, 48 h. In outline: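 MTT assay. Cells were seeded at 10⁴ per well and held 24 h at 37 °C with 5% CO₂. […] After 48 h, 5 mg/mL MTT in PBS was added for 4 h. Formazan was dissolved in DMSO and absorbance read at 490 nm.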
A general note: Tetrazolium dyes change colour on reduction, which living cells bring about.

The next assay relates to HeLa. The assay can be described thus: Antiproliferative activity against human HeLa cells after 48 hrs by MTT method. The assay is classed as functional, cell-based.
Assay [5] relates to HepG2. Put plainly: Induction of apoptosis in human HepG2 cells assessed as early apoptotic cells at 1 uM after 24 hrs by annexin VeFITC/PI-based flow cytometry (reference value: 3.28 %). The class given is functional.
In assay [6] the test system is HepG2. The assay can be described thus: Antiproliferative activity against human HepG2 cells after 48 hrs by MTT method. The assay is classed as functional, cell-based. The following applies: HepG2, 48 h.
Assay [7] concerns HepG2. Put plainly: Induction of apoptosis in human HepG2 cells assessed as late apoptotic cells at 0.5 uM after 24 hrs by annexin VeFITC/PI-based flow cytometry (reference value: 6.84 %). The assay is classed as functional.
Assay [8] deals with HepG2. The assay can be described thus: Induction of apoptosis in human HepG2 cells assessed as late apoptotic cells at 0.25 uM after 24 hrs by annexin VeFITC/PI-based flow cytometry (reference value: 6.84 %). The assay is classed as functional.
Assay [9] in a line: Antiproliferative activity against human SW1116 cells after 48 hrs by MTT method. The assay is classed as functional, cell-based. The following applies: SW 1116, 48 h.
Assay [10] has as its system HepG2. The assay can be described thus: Induction of apoptosis in human HepG2 cells assessed as early apoptotic cells at 0.25 uM after 24 hrs by annexin VeFITC/PI-based flow cytometry (reference value: 3.28 %). The class given is functional.
The subject of assay [11] is HepG2. The assay can be described thus: Induction of apoptosis in human HepG2 cells assessed as viable cells at 1 uM after 24 hrs by annexin VeFITC/PI-based flow cytometry (reference value: 89.18 %). The class given is functional. The following applies: HepG2, 24 h, read-out: Activity.
Assay [12] deals with HepG2. Put plainly: Induction of apoptosis in human HepG2 cells assessed as necrotic cells at 2 uM after 24 hrs by annexin VeFITC/PI-based flow cytometry (reference value: 0.7 %). The assay is classed as functional.
In assay [13] the test system is HepG2. Put plainly: Induction of apoptosis in human HepG2 cells assessed as late apoptotic cells at 2 uM after 24 hrs by annexin VeFITC/PI-based flow cytometry (reference value: 6.84 %). The class given is functional.
Assay [14] concerns HepG2. The assay can be described thus: Induction of apoptosis in human HepG2 cells assessed as necrotic cells at 1 uM after 24 hrs by annexin VeFITC/PI-based flow cytometry (reference value: 0.7 %). The class given is functional.
The test system of assay [15] is HepG2. Put plainly: Induction of apoptosis in human HepG2 cells assessed as necrotic cells at 0.5 uM after 24 hrs by annexin VeFITC/PI-based flow cytometry (reference value: 0.7 %). The class given is functional.
Assay [16] deals with HepG2. The assay can be described thus: Induction of apoptosis in human HepG2 cells assessed as early apoptotic cells at 2 uM after 24 hrs by annexin VeFITC/PI-based flow cytometry (reference value: 3.28 %). The assay is classed as functional.
The target in assay [17] is Telomerase reverse transcriptase (Homo sapiens, UniProt O14746). The assay can be described thus: Inhibition of telomerase in human HepG2 cells after 24 hrs by TRAP-PCR-ELISA assay. The class given is cell-based. A digest of the protocol: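 Cells in serum/penicillin/streptomycin medium (37 °C, 5% CO₂) were seeded at 5×10⁴ per T25 flask and allowed to adhere. After 24 h treatment, cells were lysed in RIPA buffer on ice for 30 min and spun at 12,000 g for 20 min at 4 °C. For the kit-based TRAP-PCR-ELISA, PCR ran 94 °C 120 s, then 35 cycles of 94/50/72 °C. Product was hybridised to a DIG probe, captured via biotin-streptavidin, detected with peroxidase anti-DIG, and read at 490 nm.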
For orientation: In an ELISA, binding on a coated surface is turned into a signal by an enzyme label.

The subject of assay [18] is HepG2. Put plainly: Induction of apoptosis in human HepG2 cells after 24 hrs by annexin VeFITC/PI-based flow cytometry. The class given is functional, cell-based.
For assay [19], the system named is HepG2. The assay can be described thus: Induction of apoptosis in human HepG2 cells assessed as late apoptotic cells at 1 uM after 24 hrs by annexin VeFITC/PI-based flow cytometry (reference value: 6.84 %). The class given is functional.
The test system of assay [20] is HepG2. The assay can be described thus: Induction of apoptosis in human HepG2 cells assessed as early apoptotic cells at 0.5 uM after 24 hrs by annexin VeFITC/PI-based flow cytometry (reference value: 3.28 %). The assay is classed as functional.

Telomerase reverse transcriptase, sequence (O14746 whole entry): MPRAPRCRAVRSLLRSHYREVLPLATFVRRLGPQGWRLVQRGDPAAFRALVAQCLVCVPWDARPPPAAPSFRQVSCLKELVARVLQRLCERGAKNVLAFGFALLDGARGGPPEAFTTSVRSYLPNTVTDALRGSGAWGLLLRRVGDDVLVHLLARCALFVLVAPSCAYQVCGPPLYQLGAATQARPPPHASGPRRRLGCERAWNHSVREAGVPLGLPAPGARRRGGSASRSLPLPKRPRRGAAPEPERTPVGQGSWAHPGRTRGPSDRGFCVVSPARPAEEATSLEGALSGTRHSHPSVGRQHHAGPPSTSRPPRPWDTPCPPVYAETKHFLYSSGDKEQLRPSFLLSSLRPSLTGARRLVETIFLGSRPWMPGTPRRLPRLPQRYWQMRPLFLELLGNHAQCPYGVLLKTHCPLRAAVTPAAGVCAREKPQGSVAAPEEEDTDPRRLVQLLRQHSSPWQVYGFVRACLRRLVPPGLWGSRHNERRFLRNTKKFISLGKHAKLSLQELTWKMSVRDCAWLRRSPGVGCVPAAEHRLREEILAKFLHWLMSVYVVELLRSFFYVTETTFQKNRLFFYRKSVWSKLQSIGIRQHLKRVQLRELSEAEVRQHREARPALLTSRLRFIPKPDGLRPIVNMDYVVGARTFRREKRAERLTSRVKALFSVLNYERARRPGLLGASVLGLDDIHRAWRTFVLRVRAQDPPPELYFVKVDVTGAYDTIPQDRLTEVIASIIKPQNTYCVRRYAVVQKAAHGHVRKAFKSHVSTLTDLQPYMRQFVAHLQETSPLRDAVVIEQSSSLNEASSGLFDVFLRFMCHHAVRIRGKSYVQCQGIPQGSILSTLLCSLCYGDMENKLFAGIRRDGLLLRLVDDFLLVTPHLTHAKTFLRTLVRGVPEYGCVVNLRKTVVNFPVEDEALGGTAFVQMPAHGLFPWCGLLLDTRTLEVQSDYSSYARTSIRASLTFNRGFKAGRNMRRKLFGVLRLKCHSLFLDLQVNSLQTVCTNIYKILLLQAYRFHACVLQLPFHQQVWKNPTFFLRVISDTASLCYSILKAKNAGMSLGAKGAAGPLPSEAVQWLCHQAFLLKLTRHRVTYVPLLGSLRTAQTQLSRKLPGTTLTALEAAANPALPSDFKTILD

Regarding `Brc1ccc(CSc2nnc(-c3cnccn3)s2)cc1`, the Activity in the assay on HepG2 [1] turned out to be 1.72%; with HepG2 [5] it was 14.96%; with HepG2 [7], 24.02%; in the assay on HepG2 [8], 8.62%; with HepG2 [10], 4.36%; with HepG2 [12] it was 2.82%. Moreover, the Activity in the assay with HepG2 [13] was 35.16%; with HepG2 [14], 4.18%; in the assay on HepG2 [15] it was 3.62%; in the assay on HepG2 [16] it was 17.54%; in the assay on HepG2 [18], “Dose-dependent effect”; with HepG2 [19], 30.6%. In addition, the Activity with HepG2 [20] is on record as 11.48%. Also, in the assay with HepG2 [2], the viability at 2 µM came to 44.5%. Moreover, the viability at 0.5 µM in the assay with HepG2 [3] amounted to 60.9%. Further, the viability at 0.25 µM with HepG2 [4] was found to be 85.3%. Moreover, the IC50 was 25200 nM in the assay on BGC-823; 12400 nM in the assay with HeLa; 780 nM in the assay on HepG2 [6]; 1470 nM in [9]; 1240 nM in assay [17]. Also, the viability at 1 µM with HepG2 [11] came out at 50.3%.
